{"source": "paper PMC4306626", "about": "(Journal of chromatography. B, Analytical technologies in …, 2015)", "key": {"Akt and Jun kinase (JNK)": {"test_system": "Akt and Jun kinase (JNK)", "conditions": "breast and prostate cancer cell lines; cited from earlier work"}, "metastatic cancer cells [1]": {"test_system": "metastatic cancer cells", "conditions": "higher concentrations; cited from earlier work"}, "[2]": {"test_system": "p21-activated kinase 1 (PAK1)", "conditions": "cited from earlier work"}, "Rac": {"test_system": "Rac", "conditions": "read-out: IC50, Rac activity; metastatic cancer cells; cited from earlier work"}, "c-Myc and Cyclin D": {"test_system": "c-Myc and Cyclin D", "conditions": "breast and prostate cancer cell lines; cited from earlier work"}, "murine leukemic cell": {"test_system": "murine leukemic cell", "conditions": "cited from earlier work"}, "endothelial cells": {"test_system": "endothelial cells", "conditions": "in vitro; cited from earlier work"}, "[3]": {"test": "Stability of EHop-016 in mouse plasma", "assay_type": "in vitro ADME", "conditions": "for Concentration Measured (Mean ± S.D.): n=6; for Accuracy (% RE): stable if within ± 15 %", "procedure,_shortened": "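Test compound was spiked into mouse plasma at 5 and 1000 ng/mL and held on the bench for 5 h, six replicates per level. It was then extracted by protein precipitation and quantified by UPLC/MS/MS against plasma calibration standards. Accuracy was %RE against nominal and precision was %RSD. The compound counted as stable when %RE was within ± 15 %.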"}, "murine melanoma cell": {"test_system": "murine melanoma cell", "conditions": "cited from earlier work"}, "[4]": {"test": "Physicochemical properties"}, "human T-lymphocyte": {"test_system": "human T-lymphocyte", "conditions": "cited from earlier work"}, "mammary fat pad tumor": {"test_system": "mammary fat pad tumor", "conditions": "25 mg/kg body weight (BW), nude mice; cited from earlier work"}, "Rho GTPase Cdc42": {"test_system": "Rho GTPase Cdc42", "conditions": "higher concentrations; cited from earlier work"}, "human leukemic cell": {"test_system": "human leukemic cell", "conditions": "cited from earlier work"}, "metastatic cancer cells [5]": {"test_system": "metastatic cancer cells", "conditions": "cited from earlier work"}, "[6]": {"test_system": "Rac with the guanine nucleotide exchange factor Vav2", "conditions": "cited from earlier work"}, "[7]": {"test": "Pharmacokinetics in nude mice after single IP or PO dose", "assay_type": "in vivo, athymic nude (Nu/Nu) mice", "conditions": "IP; for AUC0-t/Dose: n=5", "procedure,_shortened": "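Female athymic nude mice, 3–4 weeks old, received a single 0.1 mL dose at 10, 20 or 40 mg/kg, given IP or by oral gavage. Vehicle was cremophor:ethanol:PBS (12.5:12.5:75). Four to five mice per group were killed at 0.5, 1, 4, 8 and 12 h. Cardiac blood went into sodium citrate on ice. Plasma was protein-precipitated with internal standard and assayed by UPLC/MS/MS (5–1000 ng/mL). Pooled non-compartmental analysis used linear/log-linear trapezoids.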"}, "[8]": {"conditions": "Benchtop (5 Hr), nominal 5 ng/mL"}, "[9]": {"conditions": "Benchtop (5 Hr), nominal 1000 ng/mL"}}, "note": "“And” between values parts separate entries of the source, which are not always exact repeats. Equal values may be shown once. Marks after values point to notes of the source that are not given here.", "data": [{"compound": "CCn1c2ccccc2c2cc(Nc3ccnc(NCCCN4CCOCC4)n3)ccc21", "note": "[EHop-016, (N4-(9-Ethyl-9H-carbazol-3-yl)-N2-(3-morpholin-4-yl-propyl)-pyrimidine-2,4-diamine)]", "values": [{"measurement": "Akt and Jun kinase (JNK) activities", "setting": "Akt and Jun kinase (JNK)", "result": "decreased"}, {"measurement": "concentration at which apoptosis is activated", "setting": "metastatic cancer cells [1]", "result": "> 10", "unit": "µM"}, {"measurement": "concentration at which cell viability is reduced", "setting": "metastatic cancer cells [1]", "result": "> 10", "unit": "µM"}, {"measurement": "activity of PAK1", "setting": "[2]", "result": "inhibit"}, {"measurement": "IC50", "setting": "Rac", "result": 1000, "unit": "nM"}, {"measurement": "expression of c-Myc and Cyclin D", "setting": "c-Myc and Cyclin D", "result": "decreased"}, {"measurement": "murine leukemic cell growth", "setting": "murine leukemic cell", "result": "inhibits"}, {"measurement": "Rac activity and capillary tube formation of endothelial cells", "setting": "endothelial cells", "result": "inhibition"}, {"measurement": "stability in mouse plasma", "setting": "[3]; 12 freeze-thaw cycles lasting 12 hours and six freeze-thaw cycles lasting 24 hours", "result": "stable"}, {"measurement": "Concentration Measured (Mean ± S.D.)", "setting": "[3]; [8]", "result": "4.67 ± 0.36", "unit": "ng/mL"}, {"measurement": "Accuracy (% RE)", "setting": "[3]; [8]", "result": "−6.6", "unit": "% RE"}, {"measurement": "Concentration Measured (Mean ± S.D.)", "setting": "[3]; [9]", "result": "999.39 ± 17.23", "unit": "ng/mL"}, {"measurement": "Accuracy (% RE)", "setting": "[3]; [9]", "result": "−0.1", "unit": "% RE"}, {"measurement": "Accuracy (% RE)", "setting": "[3]; Freeze-Thaw 6 Cycles (24 Hr), nominal 5 ng/mL", "result": 14.3, "unit": "% RE"}, {"measurement": "Accuracy (% RE)", "setting": "[3]; Freeze-Thaw 6 Cycles (24 Hr), nominal 1000 ng/mL", "result": 11.6, "unit": "% RE"}, {"measurement": "Concentration Measured (Mean ± S.D.)", "setting": "[3]; Freeze-Thaw 6 Cycles (24 Hr), −80°C, nominal 5 ng/mL", "result": "5.71 ± 0.34", "unit": "ng/mL"}, {"measurement": "Concentration Measured (Mean ± S.D.)", "setting": "[3]; Freeze-Thaw 6 Cycles (24 Hr), −80°C, nominal 1000 ng/mL", "result": "1116.32 ± 27.38", "unit": "ng/mL"}, {"measurement": "Accuracy (% RE)", "setting": "[3]; Freeze-Thaw 12 Cycles (12 Hr), nominal 5 ng/mL", "result": 11.3, "unit": "% RE"}, {"measurement": "Accuracy (% RE)", "setting": "[3]; Freeze-Thaw 12 Cycles (12 Hr), nominal 1000 ng/mL", "result": 12.8, "unit": "% RE"}, {"measurement": "Concentration Measured (Mean ± S.D.)", "setting": "[3]; Freeze-Thaw 12 Cycles (12 Hr), −80°C, nominal 5 ng/mL", "result": "5.57 ± 0.05", "unit": "ng/mL"}, {"measurement": "Concentration Measured (Mean ± S.D.)", "setting": "[3]; Freeze-Thaw 12 Cycles (12 Hr), −80°C, nominal 1000 ng/mL", "result": "1127.70 ± 14.36", "unit": "ng/mL"}, {"measurement": "Accuracy (% RE)", "setting": "[3]; Long Term Stability 26 Days, nominal 5 ng/mL", "result": 4.9, "unit": "% RE"}, {"measurement": "Accuracy (% RE)", "setting": "[3]; Long Term Stability 26 Days, nominal 1000 ng/mL", "result": 0.4, "unit": "% RE"}, {"measurement": "Concentration Measured (Mean ± S.D.)", "setting": "[3]; Long Term Stability 26 Days, −20°C, nominal 5 ng/mL", "result": "5.24 ± 0.08", "unit": "ng/mL"}, {"measurement": "Concentration Measured (Mean ± S.D.)", "setting": "[3]; Long Term Stability 26 Days, −20°C, nominal 1000 ng/mL", "result": "1004.39 ± 25.98", "unit": "ng/mL"}, {"measurement": "Accuracy (% RE)", "setting": "[3]; Long Term Stability 111 Days, nominal 5 ng/mL", "result": "−1.3", "unit": "% RE"}, {"measurement": "Accuracy (% RE)", "setting": "[3]; Long Term Stability 111 Days, nominal 1000 ng/mL", "result": "−4.3", "unit": "% RE"}, {"measurement": "Concentration Measured (Mean ± S.D.)", "setting": "[3]; Long Term Stability 111 Days, −20°C, nominal 5 ng/mL", "result": "4.94 ± 0.29", "unit": "ng/mL"}, {"measurement": "Concentration Measured (Mean ± S.D.)", "setting": "[3]; Long Term Stability 111 Days, −20°C, nominal 1000 ng/mL", "result": "956.77 ± 79.26", "unit": "ng/mL"}, {"measurement": "Concentration Measured (Mean ± S.D.)", "setting": "[3]; Post Preparation (237 Hours), ambient temperature, nominal 10 ng/mL", "result": "10.79 ± 0.25", "unit": "ng/mL"}, {"measurement": "Concentration Measured (Mean ± S.D.)", "setting": "[3]; Post Preparation (237 Hours), ambient temperature, nominal 30 ng/mL", "result": "32.20 ± 1.40", "unit": "ng/mL"}, {"measurement": "Concentration Measured (Mean ± S.D.)", "setting": "[3]; Post Preparation (237 Hours), ambient temperature, nominal 75 ng/mL", "result": "83.79 ± 2.06", "unit": "ng/mL"}, {"measurement": "Concentration Measured (Mean ± S.D.)", "setting": "[3]; Post Preparation (237 Hours), ambient temperature, nominal 750 ng/mL", "result": "838.83 ± 22.57", "unit": "ng/mL"}, {"measurement": "Accuracy (% RE)", "setting": "[3]; Post Preparation (237 Hours), nominal 10 ng/mL", "result": 7.88, "unit": "% RE"}, {"measurement": "Accuracy (% RE)", "setting": "[3]; Post Preparation (237 Hours), nominal 30 ng/mL", "result": 7.32, "unit": "% RE"}, {"measurement": "Accuracy (% RE)", "setting": "[3]; Post Preparation (237 Hours), nominal 75 ng/mL", "result": 11.72, "unit": "% RE"}, {"measurement": "Accuracy (% RE)", "setting": "[3]; Post Preparation (237 Hours), nominal 750 ng/mL", "result": 11.84, "unit": "% RE"}, {"measurement": "stability in mouse plasma", "setting": "[3]; all of the conditions tested in the validation", "result": "very stable"}, {"measurement": "stability in mouse plasma", "setting": "[3]; ambient temperature, five hours and 237 hours", "result": "stable"}, {"measurement": "stability in mouse plasma", "setting": "[3]; long-term at –20°C, 26 days and 111 days", "result": "stable"}, {"measurement": "murine melanoma cell migration", "setting": "murine melanoma cell", "result": "inhibits"}, {"measurement": "pKa", "setting": "[4]", "result": 5}, {"measurement": "lipid solubility", "setting": "[4]; source not stated", "result": "highly lipid-soluble"}, {"measurement": "human T-lymphocyte migration", "setting": "human T-lymphocyte", "result": "inhibits"}, {"measurement": "tumor growth, metastasis and angiogenesis", "setting": "mammary fat pad tumor", "result": "effective at reducing mammary fat pad tumor growth, metastasis, and angiogenesis"}, {"measurement": "concentration at which activity of the Rho GTPase Cdc42 is inhibited", "setting": "Rho GTPase Cdc42", "result": "> 10", "unit": "µM"}, {"measurement": "human leukemic cell growth", "setting": "human leukemic cell", "result": "inhibits"}, {"measurement": "Rac-directed lamellipodia formation and directed cell migration", "setting": "metastatic cancer cells [5]", "result": "inhibit"}, {"measurement": "interaction of Rac with Vav2", "setting": "[6]", "result": "disrupt"}, {"measurement": "Cl/F", "setting": "[7]; 10 mg/kg", "result": "494.2 ± 79.4", "unit": "mL/h"}, {"measurement": "Lambda-z", "setting": "[7]; 10 mg/kg", "result": ".12 ± 0.01 hr ^−1"}, {"measurement": "AUC0-t/Dose", "setting": "[7]; 10 mg/kg", "result": "32.80 ± 4.21^a"}, {"measurement": "Cl/F", "setting": "[7]; 20 mg/kg", "result": "464.7 ± 51.5", "unit": "mL/h"}, {"measurement": "Lambda-z", "setting": "[7]; 20 mg/kg", "result": ".15 ± .01 hr ^−1"}, {"measurement": "AUC0-t/Dose", "setting": "[7]; 20 mg/kg", "result": "38.42 ± 3.53^a"}, {"measurement": "Cl/F", "setting": "[7]; 40 mg/kg", "result": "394.2 ± 46.6", "unit": "mL/h"}, {"measurement": "Lambda-z", "setting": "[7]; 40 mg/kg", "result": ".18 ± .01 hr ^−1"}, {"measurement": "AUC0-t/Dose", "setting": "[7]; 40 mg/kg", "result": "46.75 ± 5.42^a"}, {"measurement": "clearance (Cl/F)", "setting": "[7]; range over doses", "result": "394 to 494 mL/h and 394.2 to 494.2 mL/h"}]}]}
